# SENP8 block-1 – inhibitors of human SENP8 protease; Q96LD8; purified SENP8, Z-RLRGG-aminoluciferin cleavage, luminescence; inhibition, % at 10 µM; actives 1.2% (n = 330,000); AID 2540; in the data active = inhibition above about 50%
# SENP6 inh – blocks the human protease SENP6; actives 1.8% (n = 330,000); inhibition, % at 10 µM; Recombinant SENP6 catalytic domain, aminoluciferin luminescence; Q9GZR1; AID 2599;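 active = inhibition above about 50% at the single tested dose, limit read from the data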;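 note: plate controls were DMSO wells with enzyme for no effect and DMSO wells lacking enzyme for full effect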
# SENP8 block-2 – blocks human SENP8 cleavage of Nedd8 substrate; AID 602440; recombinant SENP8, Nedd8 substrate fluorescence; actives 0.64% (n = 360,000); inhibition, % at 20 µM; Q96LD8; in the data active = inhibition mostly above about 40%, no sharp cut-off; inactive = mostly below about 27%
# SENP7 inh – blocks the human protease SENP7; inhibition, % at 5 µM; recombinant SENP7, Z-RLRGG-aminoluciferin luminescence, 40 min; actives 1.5% (n = 330,000); AID 434973;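 active = inhibition above about 50% at the single test dose, limit read from the data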;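 note: plate controls were DMSO with enzyme for no effect and no enzyme buffer wells for full effect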
# SENP1 FRET inh – blocks the human SENP1 SUMO protease catalytic domain. Q9P0U3. recombinant SENP1 catalytic domain, CyPet-SUMO1-YPet FRET cleavage. inhibition, % at 10 µM. actives 0.21% (n = 360,000);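 active = inhibition at least 30% at 10 µM, raw YFP signal under a set limit, fluorescence ratio 0.5 to 1.5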;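 note: 0% = enzyme with DMSO and 100% = no enzyme wells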
# Target sequence (Q9P0U3 419-644 limits assumed): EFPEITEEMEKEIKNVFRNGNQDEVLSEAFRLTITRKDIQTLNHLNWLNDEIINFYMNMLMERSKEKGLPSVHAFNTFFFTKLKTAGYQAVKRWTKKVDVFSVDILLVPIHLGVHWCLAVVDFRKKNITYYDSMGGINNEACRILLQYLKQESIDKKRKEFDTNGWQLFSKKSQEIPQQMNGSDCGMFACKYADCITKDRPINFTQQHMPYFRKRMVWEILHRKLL
#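 Test system: recombinant human SENP1 catalytic domain, His6-tagged / Medium: pH 8 Tris buffer with EDTA, NaCl, BME, BSA, NP40, catalase / Also added: SUMO1 FRET substrate flanked by Cypet and Ypet, 25 nM / Times: 50 min reaction at room temperature / Signal: FRET, CFP and YFP emission / Control set: no-enzyme low control and enzyme-plus-DMSO high control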
# HSP90 refold inh – HSP90 refolding inhibition in rabbit reticulocyte lysate | luciferase refolding luminescence, 3 h | inhibition, % at 5.6 µM | actives 0.91% (n = 290,000);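 active = inhibition above the screen-wide mean plus 3 SD, computed separately per campaign, cut at about 16% in these data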;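 note: 0% = DMSO wells and 100% = 60 µM geldanamycin wells; inhibitors lower the luminescence because luciferase stays unfolded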
# SENP8 inh conf – confirmation of human SENP8 protease inhibitors; shares compounds with SENP8 block-2; purified SENP8, Nedd8-AMC/pro-Nedd8 cleavage fluorescence, 30 min; inhibition, % at 25 µM; actives 15% (n = 1,400); AID 624319; in the data active = inhibition mostly above about 39%, no sharp cut-off; inactive = mostly below about 34%
# SENP1 inh conf – confirmation of human SENP1 SUMO protease inhibitors; shares compounds with SENP1 FRET inh; inhibition, % at 10 µM; recombinant SENP1, CyPet-SUMO1-YPet FRET cleavage; actives 34% (n = 520); AID 651678; in the data active = inhibition mostly above about 35%, no sharp cut-off; inactive = mostly below about 32%;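 note: 0% = enzyme with DMSO and 100% = no enzyme control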
# SENP1 kin conf – confirmation of human SENP1 SUMO protease inhibitors, kinetic | shares compounds with SENP1 FRET inh | recombinant SENP1, CyPet-SUMO1-YPet FRET kinetic cleavage | inhibition, % at 10 µM | actives 26% (n = 520) | AID 651690; in the data active = inhibition mostly above about 32%, no sharp cut-off; inactive = mostly below about 29%;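 note: 0% = DMSO with enzyme and 100% = no enzyme substrate only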
# Active calls of the source: *; . = no result given. Most compounds without a hit are left out; they make up all but 2.9% or so of the library.
SMILES,SENP8 block-1,SENP6 inh,SENP8 block-2,SENP7 inh,SENP1 FRET inh,HSP90 refold inh,SENP1 inh conf,SENP1 kin conf,others
Cc1nn(Cc2ccccc2)c(C)c1C(=O)OCC(=O)Nc1ccccc1SCC#N,-1,0,4,8,48*,-2,5,4,
COc1cc2c(cc1OC)CN(c1ccc([N+](=O)[O-])c(C(F)(F)F)c1)CC2,0,4,4,3,-35,2,.,.,
CN1C(=O)C(=Cc2ccc(N3CCOCC3)o2)C(=O)N(C)C1=S,3,8,38,8,66*,3,4,3,
O=C(O)CC1OCC=C2CN3CCC45c6ccccc6NC4C1C2CC35 (stereo not drawn),-6,-10,10,7,0,0,.,.,
CC1=NN=C(c2ccc(N)cc2)c2cc3c(cc2C1)OCO3,-7,-20,-132,1,43*,.,6,-3,
O=[N+]([O-])c1cccc(CN2CC=C(c3ccc(F)cc3)CC2)c1,-5,1,18,-6,2,-1,.,.,
O=C(NCC1=C(c2cccc3ccccc23)C[C@@H]2CC[C@H]1N2Cc1ccco1)c1ccc([N+](=O)[O-])cc1,.,.,15,.,0,.,.,.,
CCN1C(=O)C(=Cc2ccc(N3CCOCC3)o2)C(=O)N(CC)C1=S,5,10,22,-3,49*,3,19,10,
Nc1c2c(nc3sc4c(c13)CCCC4)CCCC2,9,16,-10,15,-2,-2,.,.,
O=C(CCc1ccccc1)N1C[C@H]2C[C@@H](C1)c1cccc(=O)n1C2,-17,-16,61*,-13,1,-2,.,.,SENP8 inh conf=29
c1cncc(C2CCCCN2)c1 (stereo not drawn),-3,7,55*,0,1,5,.,.,SENP8 inh conf=10
O=C1NC(=O)C(Sc2ccccc2[N+](=O)[O-])C(=O)N1,4,9,40,4,32*,4,14,16,
COc1ccc(P2(=O)Nc3ccccc3N2)cc1,9,24,-23,5,38*,12,94*,60*,
Cc1cc(OCCN2CC2)c2ccccc2n1,-6,-9,.,-1,.,0,.,.,
O=C(NCCN1CCC2(CC1)C(=O)NCN2c1cccc(F)c1)c1ccc2ccccc2c1,.,.,15,.,1,.,.,.,

# High-throughput results from PubChem.
